Source: PubChem
ABCB1 block: human ABCB1 inhibition, ABCG2 as counter-screen; P08183; CCRF-Adr cells, JC-1 efflux, flow cytometry; inhibition, % at 6.6 µM; 190,000 tested, 0.067% active; in the data active = inhibition above about 40%;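 note: 0% = vehicle and 100% = reference inhibitor; higher value means more JC-1 retained so stronger ABCB1 efflux block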
ROMK primary: human ROMK K+ channel modulation, primary screen. B-score at 10 µM. P48048. AID 1918. 130,000 tested, 2% active. Tet-inducible ROMK, thallium flux fluorescence; actives lie on both sides;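 active = signal ratio slope over the read window, or its plate-corrected B-score, at least 3 SD from the plate mean, either direction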;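 note: B-score of the F/F0 ratio slope over 7 to 12 s after thallium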
PMI activator: increases human mannose-6-phosphate isomerase activity. P34949. purified human PMI, coupled resazurin fluorescence, 20 min; active compounds read high; 1 = vehicle control, 0 substrate-free wells. activation factor at 20 µM. 190,000 tested, 0.005% active. AID 1214;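 active = activation factor of 2 or more at 20 µM, relative to plate controls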
Target sequence (P34949 whole entry, looked up): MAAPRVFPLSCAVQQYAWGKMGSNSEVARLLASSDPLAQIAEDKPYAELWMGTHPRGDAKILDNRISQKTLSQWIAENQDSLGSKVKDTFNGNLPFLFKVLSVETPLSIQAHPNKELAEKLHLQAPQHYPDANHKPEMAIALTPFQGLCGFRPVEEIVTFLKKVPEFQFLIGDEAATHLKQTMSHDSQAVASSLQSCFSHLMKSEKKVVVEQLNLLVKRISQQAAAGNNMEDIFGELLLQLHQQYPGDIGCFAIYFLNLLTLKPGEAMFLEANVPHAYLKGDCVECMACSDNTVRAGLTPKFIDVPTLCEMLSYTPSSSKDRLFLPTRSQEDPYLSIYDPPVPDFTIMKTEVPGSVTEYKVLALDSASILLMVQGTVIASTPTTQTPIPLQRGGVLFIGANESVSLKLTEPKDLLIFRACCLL
PMI act satM6P: activators of human phosphomannose isomerase at near-saturating mannose 6-phosphate; coupled PMI enzyme assay, resazurin fluorescence, 20 min; active compounds read high; 1 = untreated enzyme, 0 = substrate-free blank; activation factor at 20 µM; 190,000 tested, 0.34% active;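 active = activation factor of 2 or more at 20 µM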
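Material: human phosphomannose isomerase with PGI, G6PDH, diaphorase coupling enzymes / Reagent: Man-6-P substrate 1.0 mM / Dosing: single compound dose of 20 µM, 1% DMSO final / Incubation: enzyme reaction with compound 20 min at room temperature / Signal: resorufin fluorescence (Ex 544/Em 590 nm) from resazurin via diaphorase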
ABCG2 inh: blocks JC-1 efflux by human ABCG2 transporter. Q9UNQ0. IgMXP3 cells, flow cytometry. inhibition, % at 6.6 µM. 190,000 tested, 0.1% active. AID 1325;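 active = inhibition above 80%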;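 note: 0% = DMSO and 100% = nicardipine control wells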
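Assay system – ABCG2 IgMXP3 and barcoded ABCB1 CCRF-Adr cell mix · Input – 3 million cells/mL in well · Reagent – JC-1 fluorescent substrate · Compound – single test compound dose, 6.6 µM final · Timing – 10 min exposure at 25 °C with rotation, no wash · Detection – flow cytometry of retained JC-1 fluorescence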
Cl transport mod: modulators of human KCC2 chloride dependent transport; Q9H2X9; KCC2 cells, thallium flux FluoZin-2 fluorescence; B-score of Tl+ flux slope (higher = more flux/activation; lower = inhibition) at 10 µM; 190,000 tested, 2.2% active;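 active = thallium flux slope and its plate-corrected score both differing from the plate sample mean at a set confidence after two filtering rounds, in either direction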;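 note: slope of fluorescence scaled to starting intensity during 10 to 20 s after thallium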
ROMK hit retest: human ROMK channel modulation, retest confirmation; shares compounds with ROMK primary; ROMK thallium flux, fluorescence ratio; active compounds read low; normalized thallium flux (F/F0 slope) at 10 µM; 3,000 tested, 54% active;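 active = Flux at 10 µM at least 3 SD below or above vehicle control mean in one or both replicates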
Active calls of the source: *. The list is not random: actives were taken first. Their share in the collection is about 3.3%.

How did CSc1ccc(/C=C(\C#N)C(=O)NC2CCCCC2C)cc1 (configuration not stated) do in these assays?
ABCB1 block: 5; ROMK primary: -3.1*; PMI activator: 1; PMI act satM6P: 0.9; ABCG2 inh: 13; Cl transport mod: 1.7; ROMK hit retest: 0.046*

How did COc1ccc(NC(=S)N(CCCN2CCC(C)CC2)Cc2cccs2)cc1Cl do in these assays?
ABCB1 block: 0; ROMK primary: -5.2*; PMI activator: 1.1; PMI act satM6P: 1.1; ABCG2 inh: -3; Cl transport mod: 0.31; ROMK hit retest: 0.055*

How did COc1ccc(/C=C/C(=O)OCC(=O)NCc2ccco2)c(OC)c1 do in these assays?
ABCB1 block: 0; ROMK primary: 1.6; PMI activator: 1; PMI act satM6P: 1; ABCG2 inh: 2; Cl transport mod: -0.54

What do the screens show for `COc1ccc(C(=O)NCCSC2CCCCC2)cc1`?
ABCB1 block: 0; ROMK primary: -2.2*; PMI activator: 1; PMI act satM6P: 0.9; ABCG2 inh: 9; Cl transport mod: -0.64; ROMK hit retest: inconclusive

Results for COc1ccc([N+](=O)[O-])cc1NC(=O)COC(=O)Cc1cc(OC)c(OC)c(OC)c1 ?
ABCB1 block: 1; ROMK primary: -0.57; PMI activator: 1.1; PMI act satM6P: 1.1; ABCG2 inh: 22; Cl transport mod: 0.0064

What do the screens show for `Cc1ccc(C)c(Nc2nc3nonc3nc2N2CCOCC2)c1`?
ABCB1 block: 0; ROMK primary: -3.5*; PMI activator: 1; PMI act satM6P: 1; ABCG2 inh: 1; Cl transport mod: -0.44; ROMK hit retest: inconclusive

How did CC(=O)c1cccc(NC(=S)N2c3ccccc3CC2C)c1 (configuration not stated) do in these assays?
ABCB1 block: -1; ROMK primary: 0.46; PMI activator: 1; PMI act satM6P: 1; ABCG2 inh: -3; Cl transport mod: -0.38

What do the screens show for `CCOc1cc(N2CCOCC2)c(OCC)cc1NC(=O)CN1C(=O)NC2(CCCCCCC2)C1=O`?
ABCB1 block: 1; ROMK primary: 0.5; PMI activator: 0.9; PMI act satM6P: 0.7; ABCG2 inh: 6; Cl transport mod: 1.5

What do the screens show for `Cc1noc(C)c1CSc1ncnc2sc(C)c(C)c12`?
ABCB1 block: 1; PMI activator: 0.9; PMI act satM6P: 0.9; ABCG2 inh: 17; Cl transport mod: 0.27

What do the screens show for `CCCCCC[N+](C)(C)CC/C=C1/c2ccccc2Sc2ccc(Cl)cc21`?
Cl transport mod: 0.04; ROMK hit retest: 0.045*

Results for COc1cccc(-c2cc(C(=O)NCc3cccs3)no2)c1 ?
ROMK primary: -2.1*; Cl transport mod: -0.7; ROMK hit retest: 0.081

Results for Cc1cc(C)n2nc(/C(C#N)=C/c3ccccn3)c(C#N)c2n1 ?
ABCB1 block: 0; ROMK primary: -2.4*; PMI activator: 0.9; PMI act satM6P: 1; ABCG2 inh: 1; Cl transport mod: 0.37; ROMK hit retest: 0.044*

How did N#C/C(=C\c1cccnc1)C(=O)NC1CCCCC1 do in these assays?
ABCB1 block: 1; ROMK primary: -5.3*; PMI activator: 0.9; PMI act satM6P: 1; ABCG2 inh: 19; Cl transport mod: 0.64; ROMK hit retest: 0.036*

How did CCN(CC)c1ccc(C=Nc2ccc(N(C)C)cc2)c(O)c1 do in these assays?
ABCB1 block: 0; ROMK primary: -2.7*; PMI activator: 0.7; PMI act satM6P: 0.7; ABCG2 inh: 0; Cl transport mod: 0.27; ROMK hit retest: inconclusive

What do the screens show for `CCCN(CCC)c1cc(Cl)nc(N)n1`?
ABCB1 block: 0; ROMK primary: -1.4; PMI activator: 0.9; PMI act satM6P: 0.8; ABCG2 inh: 2; Cl transport mod: -1.3

What do the screens show for `CCOc1cc(C2C(C#N)=C(N)OC(C)=C2C(C)=O)cc(Br)c1O` (configuration not stated)?
ABCB1 block: -1; ROMK primary: -1.3; PMI activator: 0.9; PMI act satM6P: 1; ABCG2 inh: -2

What do the screens show for `COc1cc(NC(=O)c2cc(-c3cccs3)on2)cc(OC)c1OC`?
ABCB1 block: 0; ROMK primary: 4.1*; PMI activator: 0.9; PMI act satM6P: 0.9; ABCG2 inh: 3; Cl transport mod: -0.62; ROMK hit retest: 0.084

What do the screens show for `CCOC(=O)COc1c(Br)cc(/C=C2\SC(=O)N(CC(=O)N3CCCC3)C2=O)cc1OC`?
ABCB1 block: 2; ROMK primary: -4.7*; PMI activator: 1; PMI act satM6P: 1; ABCG2 inh: 15; Cl transport mod: -0.0045; ROMK hit retest: 0.057*

Results for CCn1c(C(=O)N2CCC(C(=O)NCCCSC3CCCCC3)CC2)cc2sccc21 ?
ABCB1 block: 2; PMI activator: 0.9; PMI act satM6P: 1; ABCG2 inh: 4; Cl transport mod: 0.23; ROMK hit retest: inconclusive

How did c1ccc(N2CCOCCOCCOCCOCCOCC2)cc1 do in these assays?
ABCB1 block: 0; ROMK primary: -6.7*; PMI activator: 1; PMI act satM6P: 1; ABCG2 inh: 2; Cl transport mod: 0.51; ROMK hit retest: 0.085

Results for N#CC1=C(SCC(=O)NC2CC2)NC(=O)C(C#N)C12CCCCC2 (configuration not stated) ?
ABCB1 block: -1; ROMK primary: 0.54; PMI activator: 1; PMI act satM6P: 1; ABCG2 inh: 1

Results for Fc1ccc(C2=NNC(=NCc3ccccc3)SC2)cc1F ?
ABCB1 block: 1; ROMK primary: -3*; PMI activator: 1; PMI act satM6P: 1.1; ABCG2 inh: 17; Cl transport mod: 1.1; ROMK hit retest: inconclusive

Results for CN(Cc1ccno1)C(=O)CC1C(=O)NCCN1CC(c1ccccc1)c1ccccc1 (configuration not stated) ?
ABCB1 block: 1; ROMK primary: -0.83; PMI activator: 1; PMI act satM6P: 0.6; ABCG2 inh: 1; Cl transport mod: -0.079

What do the screens show for `COc1ccc(CNCCC(c2ccccc2)c2ccc3c(c2)OCO3)cc1` (configuration not stated)?
ABCB1 block: 4; PMI activator: 1.1; PMI act satM6P: 1.1; ABCG2 inh: 2; Cl transport mod: 0.84; ROMK hit retest: 0.053*
